Test results reported in ChEMBL document CHEMBL1629485, “Lead identification of conformationally restricted β-lactam type combretastatin analogues: synthesis, antiproliferative activity and tubulin targeting effects” (Eur J Med Chem, 2010).

How the values were obtained:
Type in all cases: functional
MDA-MB-231 [1] = experiment: Cell cycle arrest in estrogen receptor deficient human MDA-MB-231 cells assessed as accumulation at sub-G1 phase at 1 uM after 24 hrs using propidium iodide staining by flow cytometry relative to control
In short: (§1)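 MDA-MB-231 cells in DMEM with 10% FBS and 2 mM L-glutamine, seeded at 18 × 10⁴ cells/mL. Exposed to test agent at the stated final concentration, or to 1% (v/v) ethanol vehicle, for 24, 48 or 72 h. Harvested by scraping and centrifugation, then RNase A treatment and propidium iodide DNA staining for at least 30 min at 37 °C. 10,000 cells per sample read at 488 nm by flow cytometry; mean ± SD of three experiments.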

MDA-MB-231 [2] = experiment: Cell cycle arrest in estrogen receptor deficient human MDA-MB-231 cells assessed as accumulation at sub-G1 phase at 10 uM after 24 hrs using propidium iodide staining by flow cytometry relative to control; in short: as §1
MDA-MB-231 [3] = experiment: Cell cycle arrest in estrogen receptor deficient human MDA-MB-231 cells assessed as accumulation at sub-G1 phase at 1 uM after 72 hrs using propidium iodide staining by flow cytometry relative to control; in short: as §1
MDA-MB-231 [4] = experiment: Cell cycle arrest in estrogen receptor deficient human MDA-MB-231 cells assessed as accumulation at sub-G1 phase at 10 uM after 72 hrs using propidium iodide staining by flow cytometry relative to control; in short: as §1
MDA-MB-231 [5] = experiment: Cell cycle arrest in estrogen receptor deficient human MDA-MB-231 cells assessed as accumulation at G1 phase at 100 nM after 24 hrs using propidium iodide staining by flow cytometry relative to control; in short: as §1
MDA-MB-231 [6] = experiment: Cell cycle arrest in estrogen receptor deficient human MDA-MB-231 cells assessed as accumulation at G1 phase at 1 uM after 24 hrs using propidium iodide staining by flow cytometry relative to control; in short: as §1
MDA-MB-231 [7] = experiment: Cell cycle arrest in estrogen receptor deficient human MDA-MB-231 cells assessed as accumulation at G1 phase at 10 uM after 24 hrs using propidium iodide staining by flow cytometry relative to control; in short: as §1
MDA-MB-231 [8] = experiment: Cell cycle arrest in estrogen receptor deficient human MDA-MB-231 cells assessed as accumulation at G1 phase at 10 nM after 48 hrs using propidium iodide staining by flow cytometry relative to control; in short: as §1
MDA-MB-231 [9] = experiment: Cell cycle arrest in estrogen receptor deficient human MDA-MB-231 cells assessed as accumulation at G1 phase at 10 uM after 48 hrs using propidium iodide staining by flow cytometry relative to control; in short: as §1
MDA-MB-231 [10] = experiment: Cell cycle arrest in estrogen receptor deficient human MDA-MB-231 cells assessed as accumulation at G1 phase at 10 nM after 72 hrs using propidium iodide staining by flow cytometry relative to control; in short: as §1
MDA-MB-231 [11] = experiment: Cell cycle arrest in estrogen receptor deficient human MDA-MB-231 cells assessed as accumulation at G1 phase at 100 nM after 72 hrs using propidium iodide staining by flow cytometry relative to control; in short: as §1
MDA-MB-231 [12] = experiment: Cell cycle arrest in estrogen receptor deficient human MDA-MB-231 cells assessed as accumulation at S phase at 10 nM after 24 hrs using propidium iodide staining by flow cytometry relative to control; in short: as §1
MDA-MB-231 [13] = experiment: Cell cycle arrest in estrogen receptor deficient human MDA-MB-231 cells assessed as accumulation at S phase at 100 nM after 24 hrs using propidium iodide staining by flow cytometry relative to control; in short: as §1
MDA-MB-231 [14] = experiment: Cell cycle arrest in estrogen receptor deficient human MDA-MB-231 cells assessed as accumulation at S phase at 10 uM after 24 hrs using propidium iodide staining by flow cytometry relative to control; in short: as §1
MDA-MB-231 [15] = experiment: Cell cycle arrest in estrogen receptor deficient human MDA-MB-231 cells assessed as accumulation at S phase at 10 nM after 48 hrs using propidium iodide staining by flow cytometry relative to control; in short: as §1
MDA-MB-231 [16] = experiment: Cell cycle arrest in estrogen receptor deficient human MDA-MB-231 cells assessed as accumulation at S phase at 10 uM after 48 hrs using propidium iodide staining by flow cytometry relative to control; in short: as §1
MDA-MB-231 [17] = experiment: Cell cycle arrest in estrogen receptor deficient human MDA-MB-231 cells assessed as accumulation at S phase at 10 nM after 72 hrs using propidium iodide staining by flow cytometry relative to control; in short: as §1
MDA-MB-231 [18] = experiment: Cell cycle arrest in estrogen receptor deficient human MDA-MB-231 cells assessed as accumulation at G2/M phase at 10 nM after 24 hrs using propidium iodide staining by flow cytometry relative to control; in short: as §1
MDA-MB-231 [19] = experiment: Cell cycle arrest in estrogen receptor deficient human MDA-MB-231 cells assessed as accumulation at G2/M phase at 1 uM after 24 hrs using propidium iodide staining by flow cytometry relative to control; in short: as §1
MDA-MB-231 [20] = experiment: Cell cycle arrest in estrogen receptor deficient human MDA-MB-231 cells assessed as accumulation at G2/M phase at 10 nM after 48 hrs using propidium iodide staining by flow cytometry relative to control; in short: as §1
MDA-MB-231 [21] = experiment: Cell cycle arrest in estrogen receptor deficient human MDA-MB-231 cells assessed as accumulation at G2/M phase at 100 nM after 72 hrs using propidium iodide staining by flow cytometry relative to control; in short: as §1
MDA-MB-231 [22] = experiment: Cell cycle arrest in estrogen receptor deficient human MDA-MB-231 cells assessed as accumulation at G2/M phase at 1 uM after 72 hrs using propidium iodide staining by flow cytometry relative to control; in short: as §1
MDA-MB-231 [23] = experiment: Cell cycle arrest in estrogen receptor deficient human MDA-MB-231 cells assessed as accumulation at G2/M phase at 10 uM after 72 hrs using propidium iodide staining by flow cytometry relative to control; in short: as §1
MDA-MB-231 [24] = experiment: Cell cycle arrest in estrogen receptor deficient human MDA-MB-231 cells assessed as appearance of polyploidy at 1 uM after 24 hrs using propidium iodide staining by flow cytometry relative to control; in short: as §1
MDA-MB-231 [25] = experiment: Cell cycle arrest in estrogen receptor deficient human MDA-MB-231 cells assessed as appearance of polyploidy at 10 nM after 48 hrs using propidium iodide staining by flow cytometry relative to control; in short: as §1
MDA-MB-231 [26] = experiment: Cell cycle arrest in estrogen receptor deficient human MDA-MB-231 cells assessed as appearance of polyploidy at 100 nM after 48 hrs using propidium iodide staining by flow cytometry relative to control
In short: (§2)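 MDA-MB-231 cells seeded at 18 × 10⁴ cells/mL and exposed to 1% (v/v) ethanol vehicle or compound at final concentrations (10 nM, 100 nM, 10 µM at all times; 1 µM also at 24 and 72 h). Cells harvested after 24, 48 or 72 h and treated with RNase A and propidium iodide for at least 30 min at 37 °C. 10,000 cells read at 488 nm by flow cytometry. Percent cells per phase reported, including polyploid; mean ± SD of three experiments.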

MDA-MB-231 [27] = experiment: Cell cycle arrest in estrogen receptor deficient human MDA-MB-231 cells assessed as appearance of polyploidy at 10 uM after 48 hrs using propidium iodide staining by flow cytometry relative to control; in short: as §2
MDA-MB-231 [28] = experiment: Cell cycle arrest in estrogen receptor deficient human MDA-MB-231 cells assessed as appearance of polyploidy at 10 nM after 72 hrs using propidium iodide staining by flow cytometry relative to control; in short: as §1
MDA-MB-231 [29] = experiment: Cell cycle arrest in estrogen receptor deficient human MDA-MB-231 cells assessed as appearance of polyploidy at 100 nM after 72 hrs using propidium iodide staining by flow cytometry relative to control; in short: as §2
MDA-MB-231 [30] = experiment: Cell cycle arrest in estrogen receptor deficient human MDA-MB-231 cells assessed as appearance of polyploidy at 1 uM after 72 hrs using propidium iodide staining by flow cytometry relative to control; in short: as §1

COc1ccc(C2CC(=O)N2c2cc(OC)c(OC)c(OC)c2)cc1O (stereo not given)
Activity (MDA-MB-231 [1]): 7.08%
Activity (MDA-MB-231 [2]): 3.18%
Activity (MDA-MB-231 [3]): 50.53%
Activity (MDA-MB-231 [4]): 46.49%
Activity (MDA-MB-231 [5]): 18.95%
Activity (MDA-MB-231 [6]): 19.22%
Activity (MDA-MB-231 [7]): 29.3%
Activity (MDA-MB-231 [8]): 45.25%
Activity (MDA-MB-231 [9]): 14.44%
Activity (MDA-MB-231 [10]): 48.24%
Activity (MDA-MB-231 [11]): 13.9%
Activity (MDA-MB-231 [12]): 12.55%
Activity (MDA-MB-231 [13]): 6.05%
Activity (MDA-MB-231 [14]): 3.72%
Activity (MDA-MB-231 [15]): 13.36%
Activity (MDA-MB-231 [16]): 4.47%
Activity (MDA-MB-231 [17]): 9.08%
Activity (MDA-MB-231 [18]): 25.61%
Activity (MDA-MB-231 [19]): 63.16%
Activity (MDA-MB-231 [20]): 23.71%
Activity (MDA-MB-231 [21]): 12.62%
Activity (MDA-MB-231 [22]): 21.24%
Activity (MDA-MB-231 [23]): 21.81%
Activity (MDA-MB-231 [24]): 4.31%
Activity (MDA-MB-231 [25]): 6.1%
Activity (MDA-MB-231 [26]): 4.61%
Activity (MDA-MB-231 [27]): 2.28%
Activity (MDA-MB-231 [28]): 3.55%
Activity (MDA-MB-231 [29]): 2.99%
Activity (MDA-MB-231 [30]): 5.97%
